Assay results: paper PMC11482445 (Journal of neurochemistry, 2024)
Where two headings read alike, the source gives them in different places.

Legend:
[1] = cited from earlier work
[2] = cited from earlier work; remark: listed apart in the source
[3] = assay type: in vivo, mice
[4] = assay type: in vivo, mice; remark: listed apart in the source
In short: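 Mice (isoflurane-anesthetized or awake) given IV tracer (>99% radiochemical purity, in 95% 20 mM sodium phosphate pH 8.0/5% EtOH); euthanized 35 min later. Brain homogenized in 0.4 N HClO4 (~1:2 w/v) by 30 s ultrasonication at 4 °C, spun 21,000 RCF, 8 °C, 7 min. Plasma and pH-neutralized supernatant passed through 10K filter, then radio-HPLC on C18 with 10 mM NH4HCO3 pH 8.0/MeCN (96:4). Samples kept on ice. Percent parent fraction reported.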

CYP2E1 [5] = settings: in vitro competition assay; cited from earlier work
[6] = not told; cited from earlier work
[7] = humans, 24h after oral administration of ^14C-labeled 4AP; cited from earlier work
CYP2E1 [8] = settings: humans, DSF treatment; cited from earlier work

Compound: Nc1ccncc1[18F] [[^18F]3F4AP, 3-[^18F]fluoro-4-aminopyridine]
- brain uptake SUV at 4 min ([1]; NHPs, brain, 4 min): > 3
- parent fraction (metabolic stability) ([1]; NHPs, up to 2h post-injection): > 90%
- brain SUV 90 min post-injection ([1]; anesthetized NHPs, brain TAC, Fig. 3A): ~ 1.50
- SUV90 min-WB (NHP) ([1]; anesthetized NHPs, whole blood, 90 min): 0.946
- brain SUV 90 min post-injection ([2]; awake humans, brain TAC, Fig. 3A): 0.54
- SUV90 min-WB (human) ([2]; awake humans, whole blood, 90 min): 0.87
- parent remaining in blood ([2]; humans, 1h post-injection): less than 50%
- SUV35 min-br (awk mice) ([3]; brain, 35 min post-injection, IV, awake mice, n = 20, mean ± SEM): 0.28 ± 0.04
- WB and brain SUV values, awake vs anesthetized mice ([3]; euthanized at 60 sec (1 min) post-tracer injection, Fig. S1): no significant differences
- SUV35 min-WB (awk mice) ([3]; whole blood, 35 min post-injection, IV, awake mice, mean ± SEM): 0.51 ± 0.05
- SUV35 min-WB (iso mice) ([3]; whole blood, 35 min post-injection, IV, isoflurane-anesthetized mice, mean ± SEM): 0.66 ± 0.08
- percent parent fraction in brain (%PFawk-br) ([4]; brain, awake mice, 35 min post-tracer, n = 8, mean ± SEM): 80.3 ± 2.7%
- proportion of radiometabolites in the brain, anesthetized mice ([4]; brain, isoflurane-anesthetized mice, 35 min): 1.6%
- percent parent fraction in brain (%PFiso-br) ([4]; brain, isoflurane-anesthetized mice, 35 min post-tracer, n = 5, mean ± SEM): 98.4 ± 0.2%
- concentration of metabolites in plasma, awake mice ([4]; plasma, awake mice, 35 min): 82.3%
- percent parent fraction in plasma (%PFawk-pl) ([4]; plasma, awake mice, 35 min post-tracer, n = 11, mean ± SEM): 17.7 ± 1.7%
- concentration of metabolites in plasma, anesthetized mice ([4]; plasma, isoflurane-anesthetized mice, 35 min): 25.2%
- percent parent fraction in plasma (%PFiso-pl) ([4]; plasma, isoflurane-anesthetized mice, 35 min post-tracer, n = 10, mean ± SEM): 74.8 ± 1.6%

Compound: Nc1ccncc1F [3F4AP, 3-fluoro-4-aminopyrdine]
- affinity of CYP2E1 relative to the affinity for 4AP (CYP2E1 [5]): 50 times

Compound: Nc1c(O)cncc1F [5-hydroxy-3F4AP]
- permeability across an artificial brain membrane [6]: low permeability

Compound: Nc1ccncc1 [4AP, 4-aminopyridine]
- radioactive species recovered in urine corresponding to the unchanged drug [7]: ~ 90%

Compound: Nc1cc[n+]([O-])cc1F [3F4AP N-oxide]
- permeability across an artificial brain membrane [6]: low permeability

Compound: CCN(CC)C(=S)SSC(=S)N(CC)CC [DSF, disulfiram]
- prevention of clinical isoflurane metabolism (CYP2E1 [8]): 80–90%
